Consider two molecules from paper PMC3575752 (Journal of nuclear medicine : official publication, Society …, 2009).

One data set deals with purified PSMA (Homo sapiens, UniProt Q04609). The experiment in a line: HPLC-based PSMA inhibition IC50 assay. The note with it: read-out: IC50, PSMA inhibition; PABGgG 1 μM, 15 min, 37°C, Tris pH 7.4. It is filed as biochemical. In a few lines:
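Purified PSMA diluted in 50 mM Tris pH 7.4 with 1% Triton X-100 to give 15–20% uninhibited conversion. […] Shaken 15 min at 37°C, then quenched with 2% TFA in methanol and buffered with 0.1 M K2HPO4. After centrifugation, supernatant product measured by HPLC; IC50 calculated.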

The subject of data set [1] is LNCaP PSMA+ tumor xenografts. The data set can be described thus: microPET/CT imaging of LNCaP. The note with it: 1 mg nonradioactive (2) 1 h before tracer, 120 min after injection. Type of data set: in vivo, male NCr nude mice. In short, it runs like this: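 LNCaP-xenograft male nude mice (tumours 5–10 mm) under isoflurane were pretreated with 1 mg unlabelled analogue in 200 μL Tris buffer. One hour later they received tail-vein 18F tracer (3,700–7,400 kBq). MicroPET/CT, 10-min acquisitions at 0, 1 and 2 h, list mode, 2D OSEM reconstruction.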

Data set [2] concerns PC-3 PSMA− tumor xenografts. The data set can be described thus: Ex vivo biodistribution in mice bearing PC-3. The arrangement: species or system male NCr nude mice. In short, it runs like this: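 Male NCr nude mice with subcutaneous right-shoulder PC-3 xenografts (cells in serum-free medium; tumours 5–10 mm, 1–2 wk). 18F tracer, 3,700–7,400 kBq, by tail vein under isoflurane. Euthanised after 2 h imaging. Cardiac blood, major organs (including kidney) and tumour weighed and γ-counted. %ID/g from known-activity standards. n = 3; one-tailed t test, unequal variance.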

Data set [3] deals with PC-3 PSMA− tumor xenografts. The data set can be described thus: microPET/CT imaging of PC-3. Type of data set: in vivo, male NCr nude mice. Conditions: PC-3 PSMA− xenograft, 2 h post-injection. In a few lines:
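PC-3-xenograft male NCr nude mice (tumours 5–10 mm, 1–2 wk after subcutaneous inoculation) anaesthetised with isoflurane. Tail-vein 18F tracer, 3,700–7,400 kBq (100–200 μCi). MicroPET/CT, 10-min scans at 0, 1 and 2 h. List-mode data, 2D OSEM reconstruction.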

Chain of purified PSMA (Q04609 whole entry): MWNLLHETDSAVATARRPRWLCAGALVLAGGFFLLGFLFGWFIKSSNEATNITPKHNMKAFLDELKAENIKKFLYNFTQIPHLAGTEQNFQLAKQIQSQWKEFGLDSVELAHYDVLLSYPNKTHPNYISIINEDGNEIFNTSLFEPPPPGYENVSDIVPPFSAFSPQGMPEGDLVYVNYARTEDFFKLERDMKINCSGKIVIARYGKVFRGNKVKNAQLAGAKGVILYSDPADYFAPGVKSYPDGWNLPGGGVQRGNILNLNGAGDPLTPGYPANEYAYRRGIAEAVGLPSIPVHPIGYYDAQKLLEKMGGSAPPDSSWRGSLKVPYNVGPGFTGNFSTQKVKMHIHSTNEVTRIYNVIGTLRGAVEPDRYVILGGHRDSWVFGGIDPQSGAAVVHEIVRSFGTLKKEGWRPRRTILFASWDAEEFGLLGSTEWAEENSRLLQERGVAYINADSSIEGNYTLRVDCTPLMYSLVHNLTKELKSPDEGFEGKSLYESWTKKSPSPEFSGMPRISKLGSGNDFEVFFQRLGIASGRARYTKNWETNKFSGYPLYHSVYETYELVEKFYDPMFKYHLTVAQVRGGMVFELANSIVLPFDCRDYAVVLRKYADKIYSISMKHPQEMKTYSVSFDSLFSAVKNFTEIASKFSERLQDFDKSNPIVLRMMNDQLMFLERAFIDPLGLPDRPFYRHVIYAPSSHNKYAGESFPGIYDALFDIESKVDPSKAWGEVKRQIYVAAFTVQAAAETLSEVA

In general, IC50 refers to the concentration that gives 50% inhibition. Consider `O=C(O)CC[C@H](NP(=O)(O)OC[C@H](NC(=O)CC[C@H](NC(=O)c1ccc(F)cc1)C(=O)O)C(=O)O)C(=O)O` [compound 2, S-2-((2-(S-4-(4-Fluorobenzamido)-4-Carboxybutanamido)-S-2-Carboxyethoxy) Hydroxyphosphorylamino)-Pentanedioic Acid], for which the 50% inhibitory concentration (IC50) at purified PSMA is 0.68 nM.

As to `O=C(O)CC[C@H](NP(=O)(O)OC[C@H](NC(=O)CC[C@H](NC(=O)c1ccc([18F])cc1)C(=O)O)C(=O)O)C(=O)O` [compound 3, ^18F-S-2-((2-(S-4-(4-Fluorobenzamido)-4-Carboxybutanamido)-S-2-Carboxyethoxy) Hydroxyphosphoryl-Amino)-Pentanedioic Acid], in data set [1], the “PET tumor uptake after blocking” value is “substantial decrease in tumor uptake”. For the same molecule, the “tumor uptake in PSMA− control” value in data set [2] (PC-3 tumor, 2 h post-injection) turned out to be 0.32 ± 0.14 %ID/g. In addition, the kidney uptake in data set [2] (PSMA− (PC-3) model, 2 h) is 2.83 ± 0.9 %ID/g. In addition, the PET tumor signal result in data set [3] was “no detectable tumor signal”.
